# Measurements collected from several papers.
# Lines come from different studies, so protocols differ.
# Mode: inhibitor
# KCNH2: Voltage-gated inwardly rectifying potassium channel KCNH2 (KCNH2, Homo sapiens, UniProt Q12809)
# Dihydroorotate dehydrogenase, mitochondrial, putative: Dihydroorotate dehydrogenase, mitochondrial, putative (Plasmodium vivax, UniProt A5K1N1)
# HDAC6: Protein deacetylase HDAC6 (HDAC6, Homo sapiens, UniProt Q9UBN7)
SMILES,target,read-out,method,pH,IC50
CC1(F)CN(C(=O)Cn2c(=O)c(C(=O)NCc3ccc(Cl)cc3)cc3nc(N4CCCC4=O)cnc32)C1,KCNH2,ion current,patch clamp,,> 40000 nM
Cc1c(C(=O)OC2CC2)nn(C)c1Cc1ccc(C(F)(F)F)nc1,"Dihydroorotate dehydrogenase, mitochondrial, putative",enzyme activity,absorbance,,16 nM
O=C(NO)c1cc(F)cc(OS(=O)(=O)Oc2ccccc2)c1,HDAC6,enzyme activity,fluorescence,,77 nM
CN(C)C(=O)c1cc2cnc(Nc3ccc(N4CCNCC4)cn3)nc2n1C1CCCC1,"3',5'-cyclic-AMP phosphodiesterase 4D (PDE4D, Homo sapiens, UniProt Q08499)",enzyme activity,TR-FRET,,> 10000 nM
COc1cccc(OS(=O)(=O)Oc2cccc(C(=O)NO)c2)c1,HDAC6,enzyme activity,fluorescence,,92 nM
COc1ccc2c(C(=S)N(C)CC(=O)O)cccc2c1C(F)(F)F,"Aldo-keto reductase family 1 member B10 (AKR1B10, Homo sapiens, UniProt O60218, K125R)",enzyme activity,,,124 nM
CC1(F)CN(C(=O)Cn2c(=O)c(C(=O)NCc3ccc(Cl)cc3)cc3nccnc32)C1,KCNH2,ion current,patch clamp,,5910 nM
Cc1cc(Nc2nccc(C)n2)cc(-c2cnc([C@@]3(O)CC[C@H](C(=O)NCCCNC(=O)CCc4ccc5n4[B-](F)(F)[N+]4=C(c6ccc[nH]6)C=CC4=C5)C(C)(C)C3)s2)c1,"Tyrosine-protein kinase SYK (SYK, Homo sapiens, UniProt P43405)",enzyme activity,radiometric,,110 nM
CC[C@@](O)(c1cnc(C(F)(F)F)c(Cl)c1)c1c2cnn(C3CC3)c(=O)c2nn1C,"Dihydroorotate dehydrogenase, mitochondrial, putative",enzyme activity,absorbance,,19 nM
O=c1oc(-c2ccco2)nc2ccccc12,"Prothrombin (F2, Homo sapiens, UniProt P00734)",enzyme activity,absorbance,pH 7.4,> 50000 nM
Cn1nc2c(=O)n(C3CC3)ncc2c1[C@](N)(c1ccc(C(F)(F)F)c(Cl)c1)C1CC1,"Dihydroorotate dehydrogenase, mitochondrial, putative",enzyme activity,absorbance,,6.7 nM
O=C(NO)c1cccc(OS(=O)(=O)Oc2ccc(C(F)(F)F)cc2)c1,HDAC6,enzyme activity,fluorescence,,842 nM
Cn1nc2c(=O)n(C3CC3)ncc2c1[C@](O)(c1cnc(C(F)(F)F)c(Cl)c1)C(F)(F)F,"Dihydroorotate dehydrogenase, mitochondrial, putative",enzyme activity,absorbance,,17 nM
CC1(F)CN(C(=O)Cn2c(=O)c(C(=O)NCc3ccc(Cl)cc3)cc3nc(N4CCOC4=O)cnc32)C1,KCNH2,ion current,patch clamp,,5620 nM
CCn1cnc2c([C@@](O)(CC)c3ccc(C(F)(F)F)nc3)n(C)nc2c1=O,"Dihydroorotate dehydrogenase, mitochondrial, putative",enzyme activity,absorbance,,26 nM
CC(C)c1cccc(OS(=O)(=O)Oc2cc(F)cc(C(=O)NO)c2)c1,HDAC6,enzyme activity,fluorescence,,832 nM
CC[C@@](N)(c1cnc(C(F)(F)F)c(Cl)c1)c1c2ncn(C3CC3)c(=O)c2nn1C,"Dihydroorotate dehydrogenase, mitochondrial, putative",enzyme activity,absorbance,,40 nM
CC(C)(C)c1ccc(OS(=O)(=O)Oc2cc(F)cc(C(=O)NO)c2)cc1,HDAC6,enzyme activity,fluorescence,,2100 nM
